Experimental findings from ChEMBL document CHEMBL1921679, “Synthesis and biological evaluation of novel pyrimidine derivatives as sub-micromolar affinity ligands of GalR2” (Bioorg Med Chem Lett, 2011) are described below.

The term IC50 denotes the concentration at which inhibition is half-maximal. Higher therefore signals lower potency. As usually defined, the inhibition is how much of the control response was suppressed.

The target in one experiment is T1, Galanin receptor type 2 (Homo sapiens, UniProt O43603).
T1 sequence (O43603 whole entry): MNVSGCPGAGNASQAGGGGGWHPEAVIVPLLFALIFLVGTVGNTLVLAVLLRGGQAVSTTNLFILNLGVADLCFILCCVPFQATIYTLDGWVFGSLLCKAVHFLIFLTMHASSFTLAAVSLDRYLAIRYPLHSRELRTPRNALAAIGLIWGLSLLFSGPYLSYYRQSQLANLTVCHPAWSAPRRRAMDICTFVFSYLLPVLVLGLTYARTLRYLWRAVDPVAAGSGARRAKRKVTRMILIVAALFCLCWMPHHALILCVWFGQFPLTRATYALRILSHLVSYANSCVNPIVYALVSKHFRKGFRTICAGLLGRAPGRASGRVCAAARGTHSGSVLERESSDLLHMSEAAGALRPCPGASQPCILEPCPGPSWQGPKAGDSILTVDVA
Nature of the experiment: Displacement of [125I]galanin from GalR2 at 100 uM by gamma counting.

Experiment [1] deals with T2, Galanin receptor type 1 (Homo sapiens, UniProt P47211).
T2 sequence (P47211 whole entry): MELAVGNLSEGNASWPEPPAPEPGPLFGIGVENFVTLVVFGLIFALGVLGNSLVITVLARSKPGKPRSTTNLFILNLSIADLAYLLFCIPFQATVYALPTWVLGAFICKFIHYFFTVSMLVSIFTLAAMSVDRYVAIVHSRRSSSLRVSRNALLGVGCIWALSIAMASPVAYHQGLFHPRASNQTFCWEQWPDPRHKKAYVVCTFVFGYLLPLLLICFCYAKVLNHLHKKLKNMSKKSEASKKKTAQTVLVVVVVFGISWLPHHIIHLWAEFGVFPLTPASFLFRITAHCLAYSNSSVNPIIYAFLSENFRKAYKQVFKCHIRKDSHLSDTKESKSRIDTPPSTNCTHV
Nature of the experiment: Displacement of [125I]galanin from GalR1 at 100 uM by gamma counting. (Loss of bound radioactivity is the signal in a displacement assay; it reports binding, not function.)

The target of experiment [2] is T3, Galanin receptor type 2 (Homo sapiens) (UniProt O43603).
T3 sequence (whole entry): T1 sequence (O43603 whole entry)
The experiment can be described thus: Displacement of [125I]galanin from GalR2 at 10 uM by gamma counting. In outline: (§1)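 Single-point screen at 1 and 10 μM, in duplicate, with two screens per receptor. Final 125I porcine galanin was 0.1 nM (GalR1) or 0.15 nM (GalR2). Incubation 1 h, room temperature. Filtration through PEI-treated glass fibre, cold PBS/Triton washes, γ-counting.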

For experiment [3], the target named is T2, Galanin receptor type 1. The experiment can be described thus: Displacement of [125I]galanin from GalR1 by gamma counting. In outline: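 Full-curve competition over 10 nM–100 μM, with a rat galanin control on every plate. Compounds were diluted in 20% DMSO. Membranes were GalR1 2.5 μg or GalR2 5 μg, with 125I porcine galanin at 0.1 nM (GalR1) or 0.15 nM (GalR2), 1 h at room temperature. Filtration, washing and γ-counting followed. IC50 came from a nonlinear one-site competition fit, reported only when the curve bottom fell below 35% of total binding.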

In experiment [4] the target is T3, Galanin receptor type 2 (Homo sapiens). Nature of the experiment: Displacement of [125I]galanin from GalR2 at 1 uM by gamma counting. In outline: as §1

Each structure is given as a SMILES string. A value given as a limit tells only on which side of the number the result lay.

`COc1ccc(Nc2nc(Nc3ccc(OC(F)F)cc3)cc(N3CCCCC3)n2)cc1`: the IC50 entry on Galanin receptor type 2 and at Galanin receptor type 1 [1] was “Not Active” in each case.

Regarding `COc1ccc(Nc2nc(Nc3ccc(OC)c(F)c3)cc(N3CCCC3)n2)cc1`, the IC50 result on Galanin receptor type 2 and on Galanin receptor type 1 [1] was “Not Active” in each case.

As to `COc1ccc(Nc2nc(NCC3CCCCC3)cc(Nc3ccc(OC)c(F)c3)n2)cc1`, the IC50 result at Galanin receptor type 2 was “Not Active”; at Galanin receptor type 1 [3], 3.84 µM. Moreover, the inhibition in experiment [2] and in experiment [4] was above 50% in each case.

In the case of `COc1ccc(Nc2nc(Nc3ccc(OC)c(F)c3)cc(N3CCCCC3C)n2)cc1` (stereo not drawn), the IC50 entry on Galanin receptor type 2 and at Galanin receptor type 1 [1] was “Not Active” in each case.

Regarding `COc1ccc(Nc2nc(Nc3ccc(OC)c(F)c3)cc(N3CCC(N4CCCCC4)CC3)n2)cc1`, the IC50 entry on Galanin receptor type 2 was “Not Active”; at Galanin receptor type 1 [3] it was 16 µM.

In the case of `COc1ccc(Nc2nc(Nc3ccc(OC)c(F)c3)cc(N3CCC(C)CC3)n2)cc1`, the IC50 result at Galanin receptor type 2 and on Galanin receptor type 1 [1] was “Not Active” in each case.

For `FC(F)(F)Oc1ccc(Nc2cc(Nc3ccccc3)nc(N3CCCCC3)n2)cc1`, the IC50 entry at Galanin receptor type 2 and at Galanin receptor type 1 [1] was “Not Active” each time.

As for `COc1ccc(Nc2nc(Nc3ccc(OC)c(F)c3)cc(N3CCN(c4ncccn4)CC3)n2)cc1`, the 50% inhibitory concentration (IC50) result at Galanin receptor type 2 is “Not Active”; on Galanin receptor type 1 [3], 3.84 µM.
